Measurements collected from several papers.
Protocols differ between the studies behind these lines.
Target: Myosin light chain kinase 2, skeletal/cardiac muscle (MYLK2, Homo sapiens, UniProt Q9H1R3)

`CC/C(=N\NC(=O)NCc1cccc(O)c1)c1ccc(O)c(C)c1O` has an inhibition of 6% (enzyme activity, inhibitor; 0.1 µM).
`N#CCCc1ccc2c(c1)-c1[nH]c3ccc([N+](=O)[O-])cc3c1CC(=O)N2` has a remaining signal of 93.9% (cell-free assay; 0.5 µM).
For `CC(C)(O)[C@H]1CC[C@H](Nc2ccc3ncc(-c4cccc(C(F)(F)F)c4)n3n2)CC1`, the remaining activity was 96.7% (enzyme activity, inhibitor; 1 µM).
`Cc1sc(C(=O)NC2COC2)cc1-n1cc(NC(=O)Nc2c(F)cccc2Cl)cn1` gave a remaining activity of 78.7% (enzyme activity, inhibitor; 10 µM).
The remaining binding of `COc1cccc(CNC(=O)c2nc3scc(COCc4ccc(C(=O)O)cc4)c3c(=O)[nH]2)c1` is reported as 100% (cell-free assay, competition with immobilised ligand; 1 µM).
The inhibition of `COc1cc2ncnc(Nc3ccc(Oc4ccccc4)cc3C)c2cc1OC` is reported as -4% (enzyme activity, inhibitor; 1 µM).
With `Cc1ccc(C(=O)Nc2ccc(CN3CCN(C)CC3)c(C(F)(F)F)c2)cc1C#Cc1cnc2cccnn12` the remaining activity was 100% (enzyme activity, inhibitor; 23.5 nM).
`CS(=O)(=O)NCC[C@H](NC(=O)c1cncc2c1cnn2-c1ccc(F)cc1)c1ccnc(S(C)(=O)=O)c1` gave a remaining binding of 93% (cell-free assay, competition with immobilised ligand; 1 µM).
`Cc1cc(NC(=O)c2cccc3cc(-c4cccc5[nH]nc(N)c45)ccc23)ccc1F` gave an activity vs control of 97% (enzyme activity, inhibitor; 0.1 µM).
`CN([C@@H]1CCc2c(CC(=O)O)c3cc(S(C)(=O)=O)ccc3n2C1)S(=O)(=O)c1ccc(F)cc1` gave a remaining binding of 100% (cell-free assay, competition with immobilised ligand; 1 µM).
With `Cc1cnc(NC2CCOCC2)nc1-n1cnc(C(=O)NC(CN)c2cc(F)cc(Cl)c2)c1` (stereo not shown) the remaining activity was 95% (enzyme activity, inhibitor, radiometric; 1 µM).
For `COc1cc2c(N3CCN(C(=O)Nc4ccc(OC(C)C)cc4)CC3)ncnc2cc1OCCCN1CCCCC1`, the remaining signal was 101% (cell-free assay; 0.5 µM).
The inhibition of `CCN(CC)CCNC(=O)c1c(C)[nH]c(/C=C2\C(=O)Nc3ccc(F)cc32)c1C` is reported as 37% (enzyme activity, inhibitor; 0.3 µM).
The remaining activity of `CC(C)(C)c1nc(-c2cccc(NS(=O)(=O)c3c(F)cccc3F)c2F)c(-c2ccnc(N)n2)s1` is reported as 112% (enzyme activity, inhibitor, radiometric; 1 µM).
For `O=C(NCc1ncc(C(F)(F)F)cc1Cl)c1ccc2c(c1)C1(CCS(=O)(=O)CC1)[C@H](C1CC1)N2S(=O)(=O)c1ccc(F)cc1`, the remaining binding was 100% (cell-free assay, competition with immobilised ligand; 1 µM).
With `O=C(Nc1cnn(-c2csc(C(=O)NC3COC3)c2)c1)Nc1ccccc1Cl` the remaining activity was 89.9% (enzyme activity, inhibitor; 5 µM).
For `CNC(=O)c1cc(Oc2ccc(NC(=O)Nc3ccc(Cl)c(C(F)(F)F)c3)cc2)ccn1`, the inhibition was 16% (enzyme activity, inhibitor; 10 µM).
With `Cc1nc(Cc2cccc(C(F)(F)F)c2)sc1-c1ccc(C(N)=O)nc1` the remaining binding was 77% (cell-free assay, competition with immobilised ligand; 1 µM).
For `O=C1Nc2ccc(Cl)cc2C1=Cc1cc(Cl)c(O)c(Cl)c1`, the remaining signal was 71.5% (cell-free assay; 0.5 µM).
